Assay results published in ChEMBL document CHEMBL1144410, “Synthesis of 3-arylpiperazinylalkylpyrrolo[3,2-d]pyrimidine-2,4-dione derivatives as novel, potent, and selective alpha1-adrenoceptor ligands” (J Med Chem, 2005).
pKi: −log10 of the molar value.

Tests used:
[1] = target: T1, Adrenergic receptor alpha-1 (Rattus norvegicus, UniProt P15823+P23944+P43140); assay: Inhibition of [3H]prazosin binding to Alpha-1 adrenergic receptor from rat cortex
T1 sequence (P15823 whole entry): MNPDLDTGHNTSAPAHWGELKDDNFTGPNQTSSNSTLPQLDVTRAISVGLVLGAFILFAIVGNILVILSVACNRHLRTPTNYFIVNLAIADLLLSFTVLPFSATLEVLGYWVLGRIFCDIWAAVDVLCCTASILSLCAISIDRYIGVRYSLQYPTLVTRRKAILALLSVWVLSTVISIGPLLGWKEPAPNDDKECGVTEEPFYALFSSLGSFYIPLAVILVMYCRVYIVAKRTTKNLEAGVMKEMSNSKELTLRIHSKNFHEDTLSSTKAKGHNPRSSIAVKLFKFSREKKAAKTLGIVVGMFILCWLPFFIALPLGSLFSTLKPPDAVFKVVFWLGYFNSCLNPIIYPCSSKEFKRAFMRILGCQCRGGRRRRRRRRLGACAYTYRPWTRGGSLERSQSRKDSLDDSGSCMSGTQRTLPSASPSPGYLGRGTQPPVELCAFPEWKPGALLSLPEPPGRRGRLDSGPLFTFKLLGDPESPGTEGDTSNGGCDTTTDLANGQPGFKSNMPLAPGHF
T1 sequence (P23944 whole entry): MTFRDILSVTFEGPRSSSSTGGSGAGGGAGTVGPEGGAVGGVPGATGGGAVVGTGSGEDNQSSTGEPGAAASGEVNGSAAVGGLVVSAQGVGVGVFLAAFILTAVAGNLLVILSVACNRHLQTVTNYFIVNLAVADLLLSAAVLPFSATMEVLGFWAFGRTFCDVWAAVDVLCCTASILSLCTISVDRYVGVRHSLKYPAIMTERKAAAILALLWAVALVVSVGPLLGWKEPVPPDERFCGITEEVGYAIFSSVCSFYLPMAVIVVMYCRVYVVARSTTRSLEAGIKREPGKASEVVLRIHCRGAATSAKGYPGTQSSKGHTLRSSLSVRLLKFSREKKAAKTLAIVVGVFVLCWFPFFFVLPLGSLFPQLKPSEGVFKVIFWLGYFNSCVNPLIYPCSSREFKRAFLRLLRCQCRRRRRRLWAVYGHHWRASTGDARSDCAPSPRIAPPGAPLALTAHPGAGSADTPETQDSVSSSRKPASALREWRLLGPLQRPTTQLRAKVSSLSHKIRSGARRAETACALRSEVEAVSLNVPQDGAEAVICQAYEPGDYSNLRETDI
T1 sequence (P43140 whole entry): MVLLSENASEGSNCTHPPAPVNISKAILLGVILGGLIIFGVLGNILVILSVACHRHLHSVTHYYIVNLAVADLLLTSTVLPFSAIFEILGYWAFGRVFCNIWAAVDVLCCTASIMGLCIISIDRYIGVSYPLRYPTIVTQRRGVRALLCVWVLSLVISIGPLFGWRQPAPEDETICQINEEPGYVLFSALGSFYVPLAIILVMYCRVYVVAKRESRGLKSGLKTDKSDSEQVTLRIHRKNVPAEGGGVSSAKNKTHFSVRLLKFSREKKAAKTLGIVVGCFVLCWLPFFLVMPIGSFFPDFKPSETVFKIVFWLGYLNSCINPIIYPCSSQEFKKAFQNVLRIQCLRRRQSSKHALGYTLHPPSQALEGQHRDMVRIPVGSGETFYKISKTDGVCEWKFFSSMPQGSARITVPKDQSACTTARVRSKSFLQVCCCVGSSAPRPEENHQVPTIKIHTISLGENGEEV
Summary of the method: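 Prepared membranes resuspended in 50 mM Tris-HCl pH 7.7 with 10 µM pargyline and 0.1% ascorbic acid. [3H]prazosin 0.2 nM final, 30 min, 25 °C; nonspecific binding with 3 µM phentolamine. Bound ligand collected on GF/B filters, counted by liquid scintillation. Ki derived from IC50 of dose-inhibition curves; mean ± SD of three separate experiments.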

D(1A) dopamine receptor = D(1A) dopamine receptor (Rattus norvegicus, UniProt P18901); assay: Inhibition of [3H]SCH-23390 binding to Dopamine receptor D1 from rat striatum
D(1A) dopamine receptor, sequence (P18901 whole entry): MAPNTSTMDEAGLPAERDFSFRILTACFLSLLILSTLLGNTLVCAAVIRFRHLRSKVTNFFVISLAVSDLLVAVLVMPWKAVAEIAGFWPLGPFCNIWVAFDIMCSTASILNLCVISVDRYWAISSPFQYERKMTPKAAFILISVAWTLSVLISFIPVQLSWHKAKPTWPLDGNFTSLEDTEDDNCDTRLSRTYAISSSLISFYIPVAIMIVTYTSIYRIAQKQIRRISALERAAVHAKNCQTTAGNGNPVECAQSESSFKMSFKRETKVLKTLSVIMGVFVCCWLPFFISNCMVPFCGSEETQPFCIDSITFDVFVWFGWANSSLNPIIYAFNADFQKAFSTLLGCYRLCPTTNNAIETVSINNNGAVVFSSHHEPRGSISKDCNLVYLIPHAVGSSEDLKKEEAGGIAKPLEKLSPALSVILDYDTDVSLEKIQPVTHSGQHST
Summary of the method: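 Ligand was [3H]SCH23390 at 0.4 nM final, 15 min, 25 °C; nonspecific binding defined with 10 µM (-)-cis-flupentixol. Filtration on GF/B, liquid scintillation counting. IC50 fitted, Ki derived; mean ± SD, n=3.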

D(2) dopamine receptor = D(2) dopamine receptor (Rattus norvegicus, UniProt P61169); assay: Inhibition of [3H]spiperone binding to Dopamine receptor D2 from rat striatum
D(2) dopamine receptor, sequence (P61169 whole entry): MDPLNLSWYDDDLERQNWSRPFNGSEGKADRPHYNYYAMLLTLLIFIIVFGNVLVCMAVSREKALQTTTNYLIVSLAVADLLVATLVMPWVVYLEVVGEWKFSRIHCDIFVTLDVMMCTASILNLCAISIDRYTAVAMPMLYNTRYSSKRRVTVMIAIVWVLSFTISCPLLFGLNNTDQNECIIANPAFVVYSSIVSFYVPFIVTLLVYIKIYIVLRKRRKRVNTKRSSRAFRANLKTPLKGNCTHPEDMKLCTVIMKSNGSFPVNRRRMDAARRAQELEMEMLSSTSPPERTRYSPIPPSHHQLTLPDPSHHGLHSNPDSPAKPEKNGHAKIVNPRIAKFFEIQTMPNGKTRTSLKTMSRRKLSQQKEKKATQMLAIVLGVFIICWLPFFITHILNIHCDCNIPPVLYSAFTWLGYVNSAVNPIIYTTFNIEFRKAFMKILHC
Summary of the method: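 Membrane incubation in 50 mM Tris-HCl pH 7.1 with 10 µM pargyline, 120 mM NaCl, 5 mM KCl, 2 mM CaCl2, 1 mM MgCl2 and 0.1% ascorbic acid. [3H]spiperone 0.2 nM final, 15 min at 37 °C; 100 µM (-)-sulpiride for nonspecific binding. Vacuum filtration through GF/B, scintillation counting; Ki from IC50 of dose-inhibition curves, mean ± SD of three runs.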

[2] = target: Serotonin 1a (5-HT1a) receptor/Adrenergic receptor alpha-1 (Rattus norvegicus) (UniProt P15823+P23944+P43140+P19327); assay: Relative binding affinity for 5-hydroxytryptamine 1A and Alpha-1 adrenergic receptors; format: protein assay
Rattus norvegicus [3] = species: Rattus norvegicus; assay: Relative binding affinity for Dopamine D1 and Alpha-1 adrenergic receptors
Rattus norvegicus [4] = species: Rattus norvegicus; assay: Relative binding affinity for Dopamine D2 and Alpha-1 adrenergic receptors
[5] = target: T2, 5-hydroxytryptamine receptor 1A (Rattus norvegicus, UniProt P19327); assay: Inhibition of [3H]8-OH-DPAT binding to 5-hydroxytryptamine 1A receptor from rat hippocampus; format: tissue-based
T2 sequence (P19327 whole entry): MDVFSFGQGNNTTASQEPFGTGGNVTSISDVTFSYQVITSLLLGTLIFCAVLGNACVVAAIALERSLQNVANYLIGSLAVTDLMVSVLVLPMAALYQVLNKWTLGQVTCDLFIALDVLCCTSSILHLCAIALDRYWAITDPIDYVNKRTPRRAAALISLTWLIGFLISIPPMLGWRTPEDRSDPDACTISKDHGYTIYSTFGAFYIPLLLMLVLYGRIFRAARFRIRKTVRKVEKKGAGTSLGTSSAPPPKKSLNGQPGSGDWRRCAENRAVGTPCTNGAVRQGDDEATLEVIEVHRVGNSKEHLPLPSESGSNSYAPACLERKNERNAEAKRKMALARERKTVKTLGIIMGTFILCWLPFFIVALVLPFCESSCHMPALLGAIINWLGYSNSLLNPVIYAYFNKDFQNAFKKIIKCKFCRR
Summary of the method: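 Membranes: tissue homogenized in ice-cold 50 mM Tris-HCl pH 7.4, spun 50000g, preincubated 37 °C 10 min, washed. Incubation buffer 50 mM Tris-HCl pH 7.7, 10 µM pargyline, 4 mM CaCl2. [3H]8-OH-DPAT 1 nM final, 30 min, 25 °C; nonspecific with 10 µM 5-HT. Stopped by GF/B filtration, scintillation counting. IC50 from dose-inhibition curves, converted to Ki; mean ± SD of three experiments.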

With `O=c1[nH]c2cc(-c3ccccc3Cl)[nH]c2c(=O)n1CCN1CCN(c2ccccc2Cl)CC1` the Ki [1] was 0.46 nM, the pKi (D(1A) dopamine receptor) was less than 5.00 and the pKi (D(2) dopamine receptor) was 7.56. For the same compound, the Ratio [2] was greater than 20000, the Ratio (Rattus norvegicus [3]) was greater than 20000 and the Ratio (Rattus norvegicus [4]) was 60. It also gave a pKi [5] of less than 5.00.

`COc1ccccc1N1CCN(CCn2c(=O)[nH]c3cc(-c4ccccc4)[nH]c3c2=O)CC1` was tested, and the Ki [1] was 0.52 nM, the Ratio [2] was 46 and the pKi [5] was 7.62.

`Cc1ccc(-c2cc3[nH]c(=O)n(CCCN4CCN(c5ccccc5Cl)CC4)c(=O)c3[nH]2)cc1` showed a Ki [1] of 110.1 nM, a Ratio [2] greater than 90 and a pKi [5] of less than 5.00.

For `Cc1ccc(-c2cc3[nH]c(=O)n(CCN4CCN(c5ccccc5Cl)CC4)c(=O)c3[nH]2)cc1`, the Ki [1] was 17.26 nM, the pKi (D(1A) dopamine receptor) was less than 5.00 and the pKi (D(2) dopamine receptor) was less than 5.00. For the same compound, the Ratio [2] was greater than 500, the Ratio (Rattus norvegicus [3]) was greater than 500 and the Ratio (Rattus norvegicus [4]) was greater than 500. It also gave a pKi [5] of less than 5.00.

Compound `COc1ccccc1N1CCN(CCn2c(=O)[nH]c3cc(-c4ccccc4Cl)[nH]c3c2=O)CC1` has a Ki [1] of 0.76 nM, a Ratio [2] of 21 and a pKi [5] of 7.79.

`COc1ccc(N2CCN(CCn3c(=O)[nH]c4cc(-c5ccccc5)[nH]c4c3=O)CC2)cc1` gave a Ki [1] greater than 10000 nM and a pKi [5] of less than 5.00.

For `COc1ccccc1N1CCN(CCn2c(=O)[nH]c3cc[nH]c3c2=O)CC1`, the Ki [1] was 2.31 nM, the Ratio [2] was 282 and the pKi [5] was 6.19.

`O=c1[nH]c2cc[nH]c2c(=O)n1CCN1CCN(c2ccccc2Cl)CC1` showed a Ki [1] of 0.94 nM, a pKi (D(1A) dopamine receptor) of less than 5.00 and a pKi (D(2) dopamine receptor) of 6.49. It also gave a Ratio [2] of 594, a Ratio (Rattus norvegicus [3]) greater than 10000 and a Ratio (Rattus norvegicus [4]) of 343. It also gave a pKi [5] of 6.25.

`COc1ccccc1N1CCN(CCCn2c(=O)[nH]c3cc[nH]c3c2=O)CC1` gave a Ki [1] of 28.01 nM, a Ratio [2] of 6.9 and a pKi [5] of 6.71.

With `O=c1[nH]c2cc(-c3ccc(Cl)cc3)[nH]c2c(=O)n1CCN1CCN(c2ccccc2Cl)CC1` the Ki [1] was 11.7 nM, the pKi (D(1A) dopamine receptor) was less than 5.00 and the pKi (D(2) dopamine receptor) was less than 5.00. For the same compound, the Ratio [2] was greater than 800, the Ratio (Rattus norvegicus [3]) was greater than 800 and the Ratio (Rattus norvegicus [4]) was greater than 800. It also gave a pKi [5] of less than 5.00.

With `COc1ccc(-c2cc3[nH]c(=O)n(CCN4CCN(c5ccccc5Cl)CC4)c(=O)c3[nH]2)cc1` the Ki [1] was 3.4 nM, the pKi (D(1A) dopamine receptor) was less than 5.00 and the pKi (D(2) dopamine receptor) was 8.65. It also gave a Ratio [2] greater than 2500, a Ratio (Rattus norvegicus [3]) greater than 2500 and a Ratio (Rattus norvegicus [4]) of 0.65. The pKi [5] was less than 5.00.

Compound `COc1ccccc1N1CCN(CCn2c(=O)[nH]c3cc(-c4cccc(Cl)c4)[nH]c3c2=O)CC1` has a Ki [1] of 19.32 nM, a Ratio [2] of 0.87 and a pKi [5] of 7.77.

Work on `COc1ccccc1N1CCN(CCCn2c(=O)[nH]c3cc(-c4ccc(C)cc4)[nH]c3c2=O)CC1` yielded a Ki [1] of 47.88 nM, a Ratio [2] of 1.73 and a pKi [5] of 7.08.

In the case of `COc1ccccc1N1CCN(CCCn2c(=O)[nH]c3cc(-c4ccccc4)[nH]c3c2=O)CC1`, the Ki [1] was 1.23 nM, the Ratio [2] was 18 and the pKi [5] was 7.65.

`COc1ccccc1N1CCN(CCn2c(=O)[nH]c3cc(-c4ccc(Cl)cc4)[nH]c3c2=O)CC1` showed a Ki [1] of 7.68 nM, a pKi (D(1A) dopamine receptor) of less than 5.00 and a pKi (D(2) dopamine receptor) of 8.44. The Ratio [2] was greater than 1000, the Ratio (Rattus norvegicus [3]) was greater than 1000 and the Ratio (Rattus norvegicus [4]) was 0.47. The pKi [5] was less than 5.00.

`COc1ccccc1N1CCN(CCn2c(=O)[nH]c3c([nH]c4ccccc43)c2=O)CC1` was tested, and the Ratio [2] was 238.

Work on `O=c1[nH]c2c([nH]c3ccccc32)c(=O)n1CCN1CCN(c2ccccc2Cl)CC1` yielded a Ki [1] of 0.53 nM, a Ratio [2] greater than 15000 and a pKi [5] of less than 5.00.

In the case of `COc1ccccc1N1CCN(CCn2c(=O)[nH]c3cc(-c4ccc(C)cc4)[nH]c3c2=O)CC1`, the Ki [1] was 2.05 nM, the pKi (D(1A) dopamine receptor) was less than 5.00 and the pKi (D(2) dopamine receptor) was 7.70. The Ratio [2] was greater than 4500, the Ratio (Rattus norvegicus [3]) was greater than 4500 and the Ratio (Rattus norvegicus [4]) was 9.7. The pKi [5] was less than 5.00.

`O=c1[nH]c2cc(-c3ccccc3)[nH]c2c(=O)n1CCCN1CCN(c2ccccc2Cl)CC1` showed a Ki [1] of 62.37 nM, a Ratio [2] of 2.1 and a pKi [5] of 6.89.

With `O=c1[nH]c2cc(-c3ccccc3)[nH]c2c(=O)n1CCN1CCN(c2ccccc2Cl)CC1` the Ki [1] was 1.08 nM, the Ratio [2] was 32 and the pKi [5] was 7.46.

`O=c1[nH]c2cc[nH]c2c(=O)n1CCCN1CCN(c2ccccc2Cl)CC1` gave a Ki [1] of 59.78 nM, a Ratio [2] of 6.3 and a pKi [5] of 6.42.
